# Compound activity: PubChem, Broad Institute
# SIRT5 inh = SIRT5 desuccinylase inhibitors, primary screen, biochemical, fluorescence imaging, single point, set 5 | NAD-dependent protein deacylase sirtuin-5, mitochondrial (Homo sapiens), Q9NXA8 | Purified SirT5, succinyl-peptide AMC, trypsin-coupled fluorescence | inhibition, % at 15 µM | actives 1.1% (n = 330,000) | AID 652115, 2013; in the data active means inhibition above about 15%; inconclusive means no clear call, values can overlap the other calls
# E-selectin induc = E-selectin induction in HUVECs, primary screen, imaging, HUVEC, immunofluorescence imaging, single point | actives 0.37% (n = 260,000) | activation, % at 7.58 µM | normalized: neutral wells 0, TNF-alpha wells 100 | P16581;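 active means mean E-selectin-positive cell signal at least 10% of the positive control, reached in at least 60% of replicates, without over 20% cell loss; inconclusive means no rule given, readout overlaps actives, possibly toxicity-flagged; inactive means the rest, including those meeting only one limit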
#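 Material: HUVEC primary endothelial cells; Amount: 3,000 cells per well; Dosing: single concentration; Medium: EGM-2 growth medium on 0.1% gelatin-coated wells; Read-out basis: percent E-selectin-positive cells; Signal: immunofluorescence imaging; Control set: TNF-alpha, DMSO.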
# ERAP1 HTS inh = human ERAP1 aminopeptidase inhibitors, primary screen, biochemical, single point, plate reader | recombinant ERAP1, Leu-AMC fluorescence, 60 min | inhibition, % at 10.7 µM | actives 0.15% (n = 340,000) | AID 652197, 2013;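 active means mean replicate inhibition of at least 30%, or all replicates individually reaching that 30% level; inactive means mean below 30% and not every replicate reaching it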;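 further: 0% = neutral control wells and 100% = L-leucinethiol positive control wells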
# Target sequence (Q9NZ08 whole entry, looked up): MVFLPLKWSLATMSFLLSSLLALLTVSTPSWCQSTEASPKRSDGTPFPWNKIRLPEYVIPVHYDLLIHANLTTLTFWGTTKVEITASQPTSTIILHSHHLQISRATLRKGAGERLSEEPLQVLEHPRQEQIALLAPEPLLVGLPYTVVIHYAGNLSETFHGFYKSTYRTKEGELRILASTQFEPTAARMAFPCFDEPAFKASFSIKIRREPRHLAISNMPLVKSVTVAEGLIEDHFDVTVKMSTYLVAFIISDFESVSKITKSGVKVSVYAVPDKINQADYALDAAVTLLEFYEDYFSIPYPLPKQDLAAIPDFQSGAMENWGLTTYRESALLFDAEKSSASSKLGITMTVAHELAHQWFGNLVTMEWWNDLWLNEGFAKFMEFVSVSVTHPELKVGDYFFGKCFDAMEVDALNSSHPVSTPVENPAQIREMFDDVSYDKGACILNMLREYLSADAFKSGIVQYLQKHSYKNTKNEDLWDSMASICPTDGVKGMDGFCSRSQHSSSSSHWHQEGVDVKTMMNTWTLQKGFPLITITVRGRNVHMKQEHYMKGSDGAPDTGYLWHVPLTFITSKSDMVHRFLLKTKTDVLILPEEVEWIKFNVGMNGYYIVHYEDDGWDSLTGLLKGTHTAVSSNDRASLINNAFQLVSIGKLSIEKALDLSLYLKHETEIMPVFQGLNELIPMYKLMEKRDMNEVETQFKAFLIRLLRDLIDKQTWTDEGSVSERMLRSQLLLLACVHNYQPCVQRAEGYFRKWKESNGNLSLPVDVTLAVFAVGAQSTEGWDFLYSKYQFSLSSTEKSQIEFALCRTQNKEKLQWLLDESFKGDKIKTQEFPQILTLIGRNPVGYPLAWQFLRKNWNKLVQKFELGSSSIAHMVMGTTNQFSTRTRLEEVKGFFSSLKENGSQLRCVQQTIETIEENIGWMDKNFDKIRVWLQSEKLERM
# PglD inh = C. jejuni PglD acetyltransferase inhibitors, primary screen, biochemical, DTNB colorimetric, single point; UDP-N-acetylbacillosamine N-acetyltransferase PglD (Campylobacter jejuni); purified PglD enzyme, DTNB colorimetric CoA detection; inhibition, % at 12.5 µM; actives 0.098% (n = 360,000); AID 602405, 2012; in the data active means inhibition above about 16%, passing the limit was not always enough; inconclusive means no clear call, values can overlap the other calls
# DENV2 CPE rescue = inhibitors of DENV2 cytopathic effect, primary screen, cell-based, plate reader, single concentration; DENV2-infected cells, cytopathic effect rescue; CPE inhibition, % at 9.99 µM; actives 1.7% (n = 350,000); AID 651640, 2012; in the data active means CPE inhibition above about 20%, passing the limit was not always enough; inconclusive means no clear call, values can overlap the other calls; tested in BHK-21 cells;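 further: 0% = median of neutral control wells and 100% = median of positive control wells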
# PglD inh SP = PglD acetyltransferase inhibitors, confirmation, biochemical, DTNB absorbance, single point, cherry-picked samples. shares compounds with PglD inh. Purified C. jejuni PglD, DTNB absorbance 412 nm. inhibition, % at 20 µM. 320 tested, under 10 active. AID 743156, 2013;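 active means mean inhibition across replicates of at least 20% with every single replicate also at 20% or more; inconclusive means mean inhibition at least 20% but some replicate falls below 20%; inactive means mean inhibition under 20% and not all replicates reach it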;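 further: initial rate of CoA release by acetyl transfer from AcCoA to the UDP-4-amino sugar; 0% = median of neutral control wells and 100% = median of positive control wells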
# An asterisk follows results filed as active; ? = inconclusive; nt = no result shown. Only some compounds are listed: those with a hit (about 2.5% of all), similar ones and a draw of the others.
SMILES,SIRT5 inh,E-selectin induc,ERAP1 HTS inh,PglD inh,DENV2 CPE rescue,PglD inh SP
C[C@@H]1CN([C@@H](C)CO)C(=O)Cc2cc(NS(=O)(=O)c3ccc(F)cc3)ccc2O[C@@H]1CN(C)S(=O)(=O)c1ccc(F)cc1,4,0,-1,2,-6,nt
C[C@@H]1CN([C@H](C)CO)C(=O)Cc2cc(NS(=O)(=O)c3ccc(Cl)cc3)ccc2O[C@H]1CN(C)S(=O)(=O)c1ccc(F)cc1,4,-1,2,-1,6,nt
CC(=O)Nc1ccc(NC(=O)C(C)n2nc([N+](=O)[O-])c(Br)c2C)cc1 (stereo not drawn),-2,nt,-5,0,-3,nt
COc1ccc(/C(C)=N/Nc2ccc(C(=O)O)cc2)cc1OC,nt,nt,nt,58*,nt,0
Cc1cc(NC(=O)c2ccc(Cl)cc2)n(CCC#N)n1,-12,nt,2,-6,9,nt
O=C1NC2(CCCCCC2)C(=O)N1Cc1cccc([N+](=O)[O-])c1,2,0,1,20*,9,0
Cn1nnnc1SCCNS(=O)(=O)c1ccccc1,nt,nt,nt,22*,nt,?
COc1ccccc1-n1c(SCC(=O)Nc2ccc(Br)cc2)nc(O)cc1=O,0,0,-4,4,7,nt
COc1cc(C(O)c2nc(-c3ccc(C)c(C)c3)cs2)ccc1F (stereo not drawn),nt,0,-1,25*,-5,8
c1ccc(CCNc2nc3ccccc3n3nnnc23)cc1,nt,nt,nt,25*,nt,-10
CC(=O)c1cccc(-c2cnc3c(NC=O)cc(-c4ccccc4F)cn23)c1,nt,0,0,25*,?,2
CCC(=O)N[C@H]1CC[C@H](CC(=O)NCc2ccc(OC)cc2)O[C@@H]1CO,2,0,1,4,3,nt
CCSc1nnc(NC(=O)[C@@H](NC(=O)c2cccc(C)c2)C(C)C)s1,nt,1,nt,23*,nt,1
CCOc1ccc(-c2nnc(-c3cccs3)o2)cc1,nt,nt,nt,27*,nt,1
COc1ccc(CCNc2nc3ccccc3n3nnnc23)cc1OC,nt,1,nt,1,-8,nt
CCOc1cc(C(=S)N2CCOCC2)ccc1OC(=O)c1ccc(C)cc1,3,nt,-1,45*,-3,2
O=S(=O)(Nc1cccnc1)c1ccc(Br)c2ccccc12,2,nt,-1,66*,3,9
COc1cc(NC(=O)COC(=O)CSc2cc(C)ccc2C)c(C)cc1[N+](=O)[O-],-3,-7,-2,22*,-8,-6
CC(=O)c1ccc(NC(=O)Cn2cnc(S(=O)(=O)N3CCc4ccccc43)c2)cc1,7,0,-1,-5,?,nt
CC(=O)Nc1nc(C)c(S(N)(=O)=O)s1,nt,nt,nt,24*,nt,-6
O=C(COC(=O)c1ccc([N+](=O)[O-])s1)NC(=O)NCc1ccccc1,-5,nt,0,31*,-14,0
CCOc1cc(/C=N/N=C2/NC(=O)C(CC(=O)O)S2)ccc1OS(=O)(=O)c1ccc(C)cc1 (stereo not drawn),4,nt,-1,nt,5,nt
O=C(COC(=O)c1cccc(F)c1)Nc1cccc(S(=O)(=O)N2CCCCC2)c1,1,0,-4,22*,-3,-2
COC(=O)/C(C#N)=C/N(C)C,-3,nt,1,nt,-1,nt
Cc1c(C(=O)Nc2ccccc2C(=O)N2CCCC2)cccc1[N+](=O)[O-],2,0,1,23*,-2,2
SMILES,SIRT5 inh,E-selectin induc,ERAP1 HTS inh,PglD inh,DENV2 CPE rescue,PglD inh SP
Cc1ccc(NS(=O)(=O)c2cccc3nsnc23)cc1C,-8,0,3,-2,2,nt
Cc1ccc(S(=O)(=O)N(C)C[C@H]2Oc3ccc(NC(=O)Cn4cnnn4)cc3CC(=O)N([C@H](C)CO)C[C@@H]2C)cc1,2,0,3,5,2,nt
CC1(C(=O)NCc2ccccc2)Cc2c(-c3cccc(C(F)(F)F)c3)ccnc2O1 (stereo not drawn),-2,2,1,6,-1,nt
C=CCn1c(SC(C)C(=O)NC2(C#N)CCCCC2)nnc1-c1ccc(OC)cc1 (stereo not drawn),nt,nt,nt,-2,nt,nt
O=C(O)COc1c(Cl)cc(/C=C2\NC(=O)NC2=O)cc1Br,2,nt,15,nt,-5,nt
COCC(=O)N1CC[C@@H]2[C@H](CO)Nc3ccc(C#Cc4ccc(OC)cc4)cc3[C@@H]21,8,2,2,-1,8,nt
S=C(NCc1ccncc1)NC1CCCCC1,-2,nt,-2,27*,6,1
CSCC[C@H](NC(=O)COc1cc2c(c3oc(=O)c(C)c(C)c13)CCC(C)(C)O2)C(=O)O,-59,nt,-7,27*,-4,-1
CC(=O)NCCCC[C@@H]1NC(=O)[C@@H]2C[C@H](C(=O)O)[C@H](c3ccc(O)cc3)N2C1=O,-2,nt,0,-1,5,nt
CCN(CC)S(=O)(=O)c1ccc(S(=O)(=O)N2CCCC2C(=O)O)cc1 (stereo not drawn),-2,nt,-2,25*,-1,4
COc1ccc(NC(=O)CC2SC(=NCC3CCCO3)NC2=O)cc1 (stereo not drawn),-2,0,-1,26*,-6,-2
COc1ccc(C(C(=O)NCC2CCCO2)N(C(=O)CNC(=O)c2ccco2)c2ccc(C)c(C)c2)cc1OC (stereo not drawn),-1,nt,2,22*,-3,-4
COc1ccc(CCC(=O)Nc2cc3c4c(c2)CCC(=O)N4CCC3)cc1,-3,3,0,-1,5,nt
O=C(COc1ncnc2ccccc12)NC1CCCCC1,2,0,1,1,3,nt
CC(=O)NC1C(=O)N(CCN2CCOCC2)c2ccc(Cl)cc21 (stereo not drawn),-2,0,20,25*,2,48*
CC(Sc1nnc(N)s1)C(=O)Nc1ccc(N2CCOCC2)cc1 (stereo not drawn),nt,nt,nt,21*,nt,0
CN(Cc1cn(Cc2ccccc2)nn1)C1CN(Cc2cn(Cc3ccccc3)nn2)S(=O)(=O)C1 (stereo not drawn),-1,0,nt,nt,-7,nt
CN1CCN(C2CN(Cc3cn(Cc4cccc(Cl)c4)nn3)S(=O)(=O)C2)CC1 (stereo not drawn),-4,0,nt,nt,-6,nt
CCCCCCCCCCCCN1[C@@H](CC(=O)O)c2cc(C(F)(F)F)ccc2S1(=O)=O,nt,1,17,6,?,nt
O=C(NCC[C@H]1CC[C@@H](NC(=O)C2CCC2)[C@H](CO)O1)c1cc(Cl)cc(Cl)c1,-3,0,-4,0,15,nt
CCC(NC(=O)NCc1cccnc1)(C(F)(F)F)C(F)(F)F,nt,nt,nt,20*,nt,14
CCc1ccc(N=C2NC(=O)/C(=C/c3cc(Br)c(OCC(=O)O)c(OC)c3)S2)cc1,15,0,-2,27*,7,20*
OCCN1CCOCCN(CCO)CCOCC1,nt,nt,nt,21*,nt,-31
CCCc1cc(C(=O)NC2CCCC2)no1,-1,0,0,58*,0,4
Cc1ccc(-n2cc(-c3ccccc3)c3c(=O)[nH]cnc32)cc1,nt,nt,0,45*,8,1
COc1ccc(OC)c(NC(=O)CCNC(=O)Cn2cnc3ccccc3c2=O)c1,0,nt,6,nt,1,nt
CCOC(=O)COc1ccccc1/C=N/Nc1nnc2c3ccccc3n(C)c2n1,-1,7,3,-6,-2,nt
CC(C)c1cccc(-c2csc(C(C)(O)c3ccc(F)c(F)c3)n2)c1 (stereo not drawn),-3,-3,3,24*,-2,3
CCCC/C(O)=C1\C(=O)CCCC1=NCCc1c(C)[nH]c2ccc(OC)cc12,2,0,1,20*,-1,-3
